Among the data in ChEMBL document CHEMBL1124597, “Quinones. 4. Novel eicosanoid antagonists: synthesis and pharmacological evaluation” (J Med Chem, 1989) are Inhibition and IC50 values, retold here.

Type in all cases: functional
The species entered for experiment [1] is Oryctolagus cuniculus. The experiment can be described thus: In vitro percent inhibition against U-44,069 (10e-7 M) induced contraction of rabbit aorta at 10e-5 M concentration. A digest of the protocol:
(§1)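 Rabbit aortic strips (2-3 mm × 3 cm) in Krebs-Henseleit, 37 °C, 95% O2/5% CO2, 2 g resting tension, isometric recording. Drugs (final 10⁻⁵ to 10⁻⁸ M, 0.01% DMSO) added 10 min before U-44069 (2-6 nM, about 50% of the 30 mM KCl contraction). Percent inhibition, or concentration reducing contraction by 50%; duplicate means.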

The species entered for experiment [2] is Oryctolagus cuniculus. The experiment can be described thus: In vitro percent inhibition against U-44,069 (10e-7 M) induced contraction of rabbit aorta at 10e-6 M concentration. The procedure, abridged: as §1
Experiment [3] is filed under the species Oryctolagus cuniculus. In words: In vitro concentration that reduced U-44069-induced contraction of the rabbit aorta by 50%. The procedure, abridged: as §1
For experiment [4], the species on record is Oryctolagus cuniculus. The experiment can be described thus: In vitro percent inhibition against U-44,069 (10e-7 M) induced contraction of rabbit aorta at 10e-7 M concentration. The procedure, abridged: as §1

By Inhibition is commonly meant the relative decrease from the control value, in per cent. In the case of `CC1=C(C)C(=O)C(C(CCCCCc2nnn[nH]2)c2ccccc2)=C(C)C1=O` (stereo not given), in the experiment filed under Oryctolagus cuniculus [1], the Inhibition is listed as 2%.
Compound `CC1=C(C)C(=O)C(C(CCCCCCCCC(=O)O)c2ccccc2)=C(C)C1=O` (stereo not given) showed an Inhibition in the experiment listed under Oryctolagus cuniculus [1] of 41%.
Turning to `CC1=C(C)C(=O)C(C(CCCC#CC(=O)O)c2ccccc2)=C(C)C1=O` (stereo not given), the Inhibition in the experiment filed under Oryctolagus cuniculus [1] is 72%.
The same measure, in the same setting: next, `CC1=C(C)C(=O)C(C(CCCCCC(=O)NCC(=O)O)c2ccccc2)=C(C)C1=O` (stereo not given): 0%.
In general, IC50 refers to the point on the concentration scale where inhibition reaches its midpoint. Read a low IC50 as greater potency in that assay. `CC1=C(C)C(=O)C(C(CCCCCC(=O)O)c2cccc(F)c2)=C(C)C1=O` (stereo not given): the Inhibition in the experiment listed under Oryctolagus cuniculus [2] is recorded as 31%; in the experiment filed under Oryctolagus cuniculus [1], 100%. Besides, in the experiment filed under Oryctolagus cuniculus [3], the IC50 turned out to be 1.9 µM.
`CC1=C(C)C(=O)C(C(CCCCCC(=O)O)c2ccc(C)cc2)=C(C)C1=O` (stereo not given): the Inhibition in the experiment listed under Oryctolagus cuniculus [2] was determined as 50%; in the experiment listed under Oryctolagus cuniculus [1] it was 100%. It took 1 µM to reach half-maximal inhibition in the experiment filed under Oryctolagus cuniculus [3] (IC50).
Compound `CC1=C(C)C(=O)C(C(CCC(=O)NCC(=O)O)c2ccccc2)=C(C)C1=O` (stereo not given) yielded an Inhibition in the experiment filed under Oryctolagus cuniculus [1] of 0%.
The same measure, in the same setting: next, `CC1=C(C)C(=O)C(C(CCCCCC(=O)O)c2cccc(C(F)(F)F)c2)=C(C)C1=O` (stereo not given): 64%; `CC1=C(C)C(=O)C(C(CCC(=O)O)c2ccccc2)=C(C)C1=O` (stereo not given): 0%; `CC1=C(C)C(=O)C(C(C)CCCCCC(=O)O)=C(C)C1=O` (stereo not given): 0%.
Consider `CC1=C(C(CCCCCC(=O)O)c2ccc(F)cc2)C(=O)c2ccccc2C1=O` (stereo not given), for which the figures for the Inhibition in the experiment listed under Oryctolagus cuniculus [2], in the experiment listed under Oryctolagus cuniculus [4] and in the experiment listed under Oryctolagus cuniculus [1] were 100%, 78% and 100%, respectively.
For the compound `CC1=C(C)C(=O)C(C(CCOc2cccc(C(=O)O)c2)c2ccccc2)=C(C)C1=O` (stereo not given), the Inhibition in the experiment filed under Oryctolagus cuniculus [1] was 2%.
On to `CC1=C(C(CCCCCC(=O)O)c2ccccc2)C(=O)c2ccccc2C1=O` (stereo not given), for which the Inhibition in the experiment filed under Oryctolagus cuniculus [2] was found to be 99%; in the experiment listed under Oryctolagus cuniculus [4] it was 20%; in the experiment listed under Oryctolagus cuniculus [1], 100%. In addition, it took 0.24 µM to reach half-maximal inhibition in the experiment listed under Oryctolagus cuniculus [3] (IC50).
For `CC1=C(C)C(=O)C(C(CCCCCC(=O)O)c2ccccc2C)=C(C)C1=O` (stereo not given), the Inhibition worked out at 0% in the experiment listed under Oryctolagus cuniculus [2] and 99% in the experiment filed under Oryctolagus cuniculus [1]. Also, the half-inhibitory concentration (IC50) in the experiment filed under Oryctolagus cuniculus [3] is 3.2 µM.
`COc1ccccc1C(CCCCCC(=O)O)C1=C(C)C(=O)C(C)=C(C)C1=O` (stereo not given) had an Inhibition in the experiment listed under Oryctolagus cuniculus [1] of 0%.
For `CC1=C(C)C(=O)C(C(CCCCC(C)(C)C(=O)O)c2ccccc2)=C(C)C1=O` (stereo not given), the Inhibition in the experiment listed under Oryctolagus cuniculus [1] is 12%.
`CC1=C(C)C(=O)C(C(CCCCCC(N)=O)c2ccccc2)=C(C)C1=O` (stereo not given) displayed an Inhibition in the experiment listed under Oryctolagus cuniculus [1] of 6%.
In the case of `COc1ccc(C(CCCCCC(=O)O)C2=C(C)C(=O)C(C)=C(C)C2=O)cc1` (stereo not given), the Inhibition in the experiment listed under Oryctolagus cuniculus [2] is 3%; in the experiment listed under Oryctolagus cuniculus [1] it was 100%. The same compound showed an IC50 in the experiment listed under Oryctolagus cuniculus [3] of 3 µM.
Consider `COC(=O)CCCCCC(C1=C(C)C(=O)C(C)=C(C)C1=O)c1ccccc1` (stereo not given), for which the figures for the Inhibition in the experiment filed under Oryctolagus cuniculus [2] and in the experiment listed under Oryctolagus cuniculus [1] were 36% and 95%, respectively. This compound also had an IC50 in the experiment filed under Oryctolagus cuniculus [3] of 1.4 µM.
For `CCCCCCC(C1=C(C)C(=O)C(C)=C(C)C1=O)c1ccccc1` (stereo not given), in the experiment filed under Oryctolagus cuniculus [1], the Inhibition turned out to be 25%.
Still for that read-out and setting: then `CC1=C(C)C(=O)C(C(CCCCCCO)c2ccccc2)=C(C)C1=O` (stereo not given), with 0%.
Regarding `CC1=C(C)C(=O)C(C(CCCCCCCC(=O)O)c2ccccc2)=C(C)C1=O` (stereo not given), the Inhibition is 0% in the experiment listed under Oryctolagus cuniculus [2] and 94% in the experiment filed under Oryctolagus cuniculus [1]. Inhibition in the experiment filed under Oryctolagus cuniculus [3] was half-maximal at 3.4 µM (IC50).
`CC1=C(C)C(=O)C(C(CCCCCC(=O)NC(C)c2ccccc2)c2ccccc2)=C(C)C1=O` (stereo not given): the Inhibition in the experiment listed under Oryctolagus cuniculus [1] is reported as 33%.
Turning to `CC1=C(C)C(=O)C(C(CCCCCCC(=O)O)c2ccccc2)=C(C)C1=O` (stereo not given), the Inhibition in the experiment filed under Oryctolagus cuniculus [2] worked out at 0%; in the experiment filed under Oryctolagus cuniculus [1], 98%. This compound yielded a half-maximal inhibitory concentration (IC50) in the experiment listed under Oryctolagus cuniculus [3] of 3.2 µM.
In the experiment filed under Oryctolagus cuniculus [1], `CC1=C(C)C(=O)C(C(CCCCCC(=O)NC(C)C)c2ccccc2)=C(C)C1=O` (stereo not given) yielded an Inhibition of 8%.
For the compound `CC1=C(C)C(=O)C(C(CCCCC(=O)O)c2ccccc2)=C(C)C1=O` (stereo not given), the Inhibition in the experiment listed under Oryctolagus cuniculus [1] stood at 63%.
Compound `CC1=C(C)C(=O)C(C(CCCC(=O)O)c2ccccc2)=C(C)C1=O` (stereo not given) registered an Inhibition in the experiment filed under Oryctolagus cuniculus [1] of 24%.
For `CC1=C(C)C(=O)C(C(CCc2cccc(C(=O)O)c2)c2ccccc2)=C(C)C1=O` (stereo not given), the results for the Inhibition in the experiment filed under Oryctolagus cuniculus [2] and in the experiment filed under Oryctolagus cuniculus [1] were 0% and 89%, respectively.
`CC1=C(C)C(=O)C(CCCCCCC(=O)O)=C(C)C1=O`: the Inhibition in the experiment listed under Oryctolagus cuniculus [1] turned out to be 8%.
With `CC1=C(C)C(=O)C(C(CCCCCC(=O)O)c2ccc(Br)cc2)=C(C)C1=O` (stereo not given), the Inhibition in the experiment listed under Oryctolagus cuniculus [2] turned out to be 36%; in the experiment listed under Oryctolagus cuniculus [1] it was 94%. The 50% inhibitory concentration (IC50) in the experiment filed under Oryctolagus cuniculus [3] was determined as 1.7 µM.
Consider `CC1=C(C)C(=O)C(C(CCCCCC(=O)O)c2ccc(Cl)cc2)=C(C)C1=O` (stereo not given), for which the Inhibition amounted to 91% in the experiment listed under Oryctolagus cuniculus [2], 17% in the experiment listed under Oryctolagus cuniculus [4] and 100% in the experiment filed under Oryctolagus cuniculus [1]. Also, the IC50 in the experiment filed under Oryctolagus cuniculus [3] turned out to be 0.28 µM.
`CC1=C(C)C(=O)C(C(CCCCCC(=O)O)c2ccc(C(C)C)cc2)=C(C)C1=O` (stereo not given): the Inhibition in the experiment listed under Oryctolagus cuniculus [1] was determined as 4%.
Turning to `CC1=C(C)C(=O)C(C(CCCCCC(=O)O)c2cccs2)=C(C)C1=O` (stereo not given), the Inhibition in the experiment filed under Oryctolagus cuniculus [2] was 65%; in the experiment listed under Oryctolagus cuniculus [4] it was 0%; in the experiment listed under Oryctolagus cuniculus [1] it was 100%. The same compound gave a half-inhibitory concentration (IC50) in the experiment filed under Oryctolagus cuniculus [3] of 0.76 µM.
In the experiment filed under Oryctolagus cuniculus [1], `COC1=C(OC)C(=O)C(C(CCCCCC(=O)O)c2ccccc2)=C(C)C1=O` (stereo not given) gave an Inhibition of 0%.
With `COC1=C(OC)C(=O)C(C(CCCCCC(=O)O)c2ccc(F)cc2)=C(C)C1=O` (stereo not given), the values for the Inhibition in the experiment listed under Oryctolagus cuniculus [2] and in the experiment filed under Oryctolagus cuniculus [1] were 0% and 99%, respectively. In addition, in the experiment listed under Oryctolagus cuniculus [3], half-maximal inhibition (IC50) was put at 3.2 µM.
